# Screening results deposited in PubChem by The Scripps Research Institute Molecular Screening Center.
# CHRM5 agonist: human M5 muscarinic receptor agonists, primary screen, CHO-K1 cells, Fluo-8 calcium fluorescence; 360,000 compounds, 0.19% hits; AID 624037, 2012; Muscarinic acetylcholine receptor M5 (Homo sapiens), P08912; CHO-K1 hM5 cells; 0% DMSO wells, 100% maximal acetylcholine response; activation, % at 3 µM;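 active = activation above the run's mean over test compounds plus 3 SD, cut at about 23% in these data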;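 also: signal is peak over basal fluorescence ratio across the kinetic read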
# Target sequence (P08912 whole entry, looked up): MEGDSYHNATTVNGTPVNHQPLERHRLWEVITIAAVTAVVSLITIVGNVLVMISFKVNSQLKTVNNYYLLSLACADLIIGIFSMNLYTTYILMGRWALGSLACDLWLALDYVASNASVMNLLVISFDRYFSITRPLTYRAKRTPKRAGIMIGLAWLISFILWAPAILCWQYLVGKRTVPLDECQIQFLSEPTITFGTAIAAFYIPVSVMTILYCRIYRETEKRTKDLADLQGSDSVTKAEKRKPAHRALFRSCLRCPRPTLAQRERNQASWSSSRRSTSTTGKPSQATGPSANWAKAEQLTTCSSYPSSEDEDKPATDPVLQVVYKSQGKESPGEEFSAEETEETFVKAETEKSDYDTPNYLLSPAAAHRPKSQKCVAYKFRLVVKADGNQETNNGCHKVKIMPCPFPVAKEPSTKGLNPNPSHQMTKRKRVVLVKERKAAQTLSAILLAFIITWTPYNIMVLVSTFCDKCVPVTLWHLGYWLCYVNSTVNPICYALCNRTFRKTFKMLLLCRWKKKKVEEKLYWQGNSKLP
# M4 ag: human M4 muscarinic receptor agonists, primary screen, CHO-K1 cells, Fluo-8 calcium fluorescence. 360,000 compounds, 0.14% hits. CHO-K1 hM4/Gqi5; vehicle 0%, full acetylcholine response 100%. activation, % at 3 µM. Muscarinic acetylcholine receptor M4 (Homo sapiens), P08173;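 active = activation above the run mean over all test wells plus 3 SD, cut at about 32% in these data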;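 also: peak over basal fluorescence ratio per well then scaled between controls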
# M5 PAM: human M5 muscarinic receptor positive allosteric modulators, primary screen, CHO-K1 cells, Fluo-8 calcium fluorescence. CHO-K1 hM5, ACh EC20 PAM; 0% = ACh EC20, 100% = ACh EC100. activation, % at 3 µM. 360,000 compounds, 0.3% hits. Muscarinic acetylcholine receptor M5 (Homo sapiens), P08912;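 active = activation above the run cutoff, the mean activation of all test compounds plus 3 SD, cut at about 18% in these data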
#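 Probe or stimulus: acetylcholine, EC20 level; Assay system: human M5 receptor in CHO-K1 cells; Schedule: compound preincubation 140 s before EC20 acetylcholine addition; Technique: intracellular calcium via Fluo-8 fluorescence; Dosing: single-point, 3 µM nominal; Read-out basis: percent activation from peak-over-basal fluorescence ratio, scaled EC20-to-EC100 acetylcholine; Repeats: one well per compound, no replicates.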
# M4 antag: human M4 muscarinic receptor antagonists, primary screen, CHO cells, Fluo-8 calcium fluorescence. CHO-hM4 cells, ACh EC80. 360,000 compounds, 0.73% hits. Muscarinic acetylcholine receptor M4 (Homo sapiens), P08173. inhibition, % at 3 µM;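 active = inhibition above its plate's cutoff, the mean inhibition of sample wells plus 3 SD, cut at about 27% in these data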
# CHRM5 antagonist: human M5 muscarinic receptor antagonists, primary screen, CHO cells, Fluo-8 calcium fluorescence; Muscarinic acetylcholine receptor M5 (Homo sapiens), P08912; CHO-hM5 cells, ACh EC80; inhibition, % at 3 µM; 360,000 compounds, 0.59% hits; AID 624040, 2012;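 active = inhibition above a per-plate cutoff, the mean of that plate's test compounds plus 3 SD, cut at about 27% in these data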
# M4 PAM: human M4 muscarinic receptor positive allosteric modulators, primary screen, CHO-K1 cells, Fluo-8 calcium fluorescence. Muscarinic acetylcholine receptor M4 (Homo sapiens), P08173. CHO-K1 hM4/Gqi5, ACh EC20; 0% = ACh EC20, 100% = maximal ACh. activation, % at 3 µM. 360,000 compounds, 0.4% hits. AID 624126, 2012;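 active = activation above its plate's cutoff, the mean activation of sample wells plus 3 SD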
# Hits are given with their value; 0 = inactive. Sampled rows, rich in hits. Any-hit rate of the full collection: about 1.8%.
SMILES,CHRM5 agonist,M4 ag,M5 PAM,M4 antag,CHRM5 antagonist,M4 PAM
CCOC(=O)C1=CCN(S(=O)(=O)c2ccc(C)cc2)C1c1ccc(CC)cc1 (stereo not given),0,0,0,0,0,0
CC(=O)c1cccc(NC(=O)c2cccc(S(=O)(=O)N3CCOCC3)c2)c1,0,0,0,0,0,0
O=C(NCc1ccncc1)c1cccc(Cn2cc(Br)cn2)c1,0,0,0,82,0,0
Cc1cc2cc(CNC(=O)c3ccc(S(=O)(=O)N(C)C)cc3)ccc2n1C,0,0,0,0,0,0
O=C(Nc1ccc2c(c1)OCO2)c1cc(C2CCCCN2S(=O)(=O)Cc2ccccc2)on1 (stereo not given),0,0,0,0,0,0
COc1ccc(C2=NS(=O)(=O)N(C)C(C(=O)N3CCOCC3)=C2)cc1,0,0,0,0,0,0
CCCCNC(=O)CSc1ccc(S(=O)(=O)N2CCOCC2)cn1,0,0,0,0,0,0
Cc1onc(-c2ccccc2)c1C(=O)Nc1nnc(-c2ccncc2)s1,0,0,0,0,0,31
CC(C)c1ccc(CC(=O)N2CCC2(C)C(=O)NS(=O)(=O)c2cccc(C#N)c2)cc1 (stereo not given),0,0,0,0,0,0
O=C(NNc1ccccc1[N+](=O)[O-])Nc1ccc(Cl)c(Cl)c1,0,0,0,0,29,0
Fc1ccccc1CNC(=S)Nc1cccc(C(F)(F)F)c1,0,0,0,0,27,0
Cc1ccc(S(=O)(=O)N(C)C)cc1NC(=O)CCCNC(=O)c1ccc(Cl)cc1,0,0,0,0,0,0
CCOCCCNC(=O)C(NC(=O)CNC(C)=O)c1ccc(C)cc1 (stereo not given),0,0,0,0,0,0
CCC1NC(=O)c2cccnc2-n2c1nc1ccc(F)cc1c2=O (stereo not given),0,0,0,0,0,0
Cc1c(NC(=S)NC(=O)CC(C)C)c(=O)n(-c2ccccc2)n1C,0,0,0,79,0,0
O=C(Nc1ccc2c(c1)OCCO2)C(c1ccnc2ccccc12)N1CCN(c2ccc(F)cc2)CC1 (stereo not given),0,0,19,0,0,0
CC(=O)c1ccc(NC(=O)c2ccc(C)c(S(=O)(=O)N3CCOCC3)c2)cc1,0,0,0,0,0,0
COC(=O)C(NC(=O)c1ccccc1Cl)(Nc1ncc(S(=O)(=O)c2ccc([N+](=O)[O-])cc2)s1)C(F)(F)F (stereo not given),33,0,0,0,0,0
CCc1ccc(NC(=O)C(C)OC(=O)/C=C/c2ccc(O)c(OC)c2)cc1 (stereo not given),34.6,0,0,0,0,0
COC(=O)CSc1nc(-c2cccs2)ccc1C#N,0,0,0,74,0,0
Cc1ccc(S(=O)(=O)NNC(=O)CC#N)cc1,0,0,21,0,0,0
O=C(CSc1nc2ccccc2c(=O)n1Cc1ccco1)N1CCCCCC1,0,0,0,0,0,0
O=C(Nc1cccc(C(=O)Nc2cccc(Br)c2)c1)c1ccccc1,0,0,0,0,29.9,0
Cc1ccc(/C=N/N2CCN(Cc3ccc(Cl)cc3)CC2)o1,0,0,0,31,0,0
Cn1c(=O)c2[nH]c(-c3cccnc3)nc2n(C)c1=O,0,0,0,0,0,31.4
SMILES,CHRM5 agonist,M4 ag,M5 PAM,M4 antag,CHRM5 antagonist,M4 PAM
COc1ccc(CCNC(=O)C(=O)c2c(C)[nH]c3ccccc23)cc1,0,0,0,0,71,0
O=C(CCN1CCN(Cc2ccccc2)CC1)Nc1ccc(OCc2ccccc2)cc1,0,0,0,54,0,0
O=C(Cn1c(=O)oc2cc(S(=O)(=O)N3CCCCCC3)ccc21)NC1CCCCC1,0,0,0,0,0,17
CN(C)CC/C=C1\c2cc(Cl)ccc2Sc2cc(F)c(F)cc21,0,0,0,98,99,0
Cc1ccc(NC2=C/C(=N/S(=O)(=O)c3cccs3)c3ccccc3C2=O)cc1C,0,0,0,0,0,0
CN(C)c1ccc(C(=O)/C=C/c2cccnc2)cc1,0,0,0,0,0,0
C/C(=N\NC(=O)COc1ccc(C)cc1C(C)C)c1ccc(-n2ccnc2)cc1,0,0,0,48,0,0
C#Cc1cccc(Nc2nc(NCc3ccccc3)nc3ccsc23)c1,0,0,0,27.3,0,0
CN(NS(=O)(=O)c1ccc(Br)cc1)c1nc(C(F)(F)F)nc2ccccc12,0,0,0,0,29,0
COc1ccc(NC(=S)Nc2cccc([N+](=O)[O-])c2)cc1,0,0,0,0,0,0
COc1ccccc1NC(=O)COc1ccc2c(c1)OCO2,0,0,0,0,0,0
Cc1ccc(S(=O)(=O)NCC(=O)OCC(=O)N2CCN(C(=O)c3ccco3)CC2)cc1C,0,0,0,0,0,0
CCCCSc1nc(NCc2ccco2)c2c3c(sc2n1)COC(C)(C)C3,0,0,0,0,0,0
CCN(CC)C(=O)C1=C(C)N(Cc2ccc(F)cc2)C(=O)C(CC(=O)NC(c2ccccc2)c2ccccc2)C1 (stereo not given),0,0,0,0,0,0
O=C(O)/C=C/C(=O)NCc1ccccn1,0,0,21,0,0,0
O=C(NC(Nc1nc2ccc([N+](=O)[O-])cc2s1)(C(F)(F)F)C(F)(F)F)c1ccccc1Cl,0,0,0,0,49,0
CCn1c(SCC(=O)c2cc(C)n(CC3CCCO3)c2C)nc2ccccc21 (stereo not given),0,0,0,0,0,0
COc1ccc2c(c1)CC(N1CCN(C)CC1)c1cc(OC)ccc1S2 (stereo not given),0,0,0,0,0,0
CCCOc1cc(NCc2ccccc2)c2ncn(C(C)C)c2c1,0,0,0,0,0,24
CCCCCNCc1ccc(Cl)cc1,0,0,0,0,0,0
C[C@H](CO)N1C[C@H](C)[C@H](CN(C)S(=O)(=O)c2cccs2)OCc2cnnn2CCCC1=O,0,0,0,0,0,0
Cc1cccc(-n2ncc3c(N4CCCC4)ncnc32)c1,0,0,0,0,0,23
